Data: ChEMBL document CHEMBL1122854, “Novel bis[1,6-dihydro-6,6-dimethyl-1,3,5-triazine-2,4-diamines] as antitrypanosomal agents” (1985)

Tests used:
Type in all cases: functional
Conditions in all cases: route subcutaneous
[1] = system: Trypanosoma brucei rhodesiense; test: Antitrypanosomal activity against Trypanosoma rhodesiense infections in mice, 106 mg/kg administered subcutaneously
Summary of the method: (§1)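 Six-week-old IUR/HA Swiss mice (30-32 g), 5 per dose, infected ip with 0.5 mL of a 1:50 000 dilution of heparinized heart blood from donor mice infected 3 days before (Wellcome CT strain). Single sc dose in peanut oil about 2 h post-inoculation. Deaths before day 4 counted toxic. ΔMST versus untreated controls; survivors at 30 days counted cured.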

[2] = system: Trypanosoma brucei rhodesiense; test: Antitrypanosomal activity was evaluated against Trypanosoma rhodesiense infections in mice, at dose 424 mg/kg, administered subcutaneously; summary of the method: as §1
[3] = system: Trypanosoma brucei rhodesiense; test: Anti-trypanosomal activity against Trypanosoma rhodesiense infections in mice, 26 mg/kg administered subcutaneously; summary of the method: as §1
[4] = system: Trypanosoma brucei rhodesiense; test: Antitrypanosomal activity against Trypanosoma rhodesiense infections in mice, 424 mg/kg administered subcutaneously
Summary of the method: (§2)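 IUR/HA Swiss mice (six weeks old, 30-32 g) infected i.p. with Wellcome CT strain T. rhodesiense. A single subcutaneous dose in peanut oil was given about 2 h after inoculation, with five mice per dose level. Positive control was stilbamidine or 2-hydroxystilbamidine isethionate at 40 mg/kg. Deaths before day 4 were scored toxic, and 30-day survivors cured.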

[5] = system: Trypanosoma brucei rhodesiense; test: Antitrypanosomal activity against Trypanosoma rhodesiense infections in mice, 3.3 mg/kg administered subcutaneously; summary of the method: as §1
[6] = system: Trypanosoma brucei rhodesiense; test: Antitrypanosomal activity against Trypanosoma rhodesiense infections in mice, 6.6 mg/kg administered subcutaneously; summary of the method: as §1
[7] = system: Trypanosoma brucei rhodesiense; test: Antitrypanosomal activity was evaluated against Trypanosoma rhodesiense infections in mice, at dose 1.6 mg/kg, administered subcutaneously; summary of the method: as §1
[8] = system: Trypanosoma brucei rhodesiense; test: Antitrypanosomal activity was evaluated against Trypanosoma rhodesiense infections in mice, at dose 26 mg/kg, administered subcutaneously; summary of the method: as §2
[9] = system: Trypanosoma brucei rhodesiense; test: Antitrypanosomal activity was evaluated against Trypanosoma rhodesiense infections in mice, at dose 106 mg/kg, administered subcutaneously; summary of the method: as §2
[10] = system: Trypanosoma brucei rhodesiense; test: Antitrypanosomal activity was evaluated against Trypanosoma rhodesiense infections in mice, at dose 26 mg/kg, administered subcutaneously;Toxic; summary of the method: as §2
[11] = system: Trypanosoma brucei rhodesiense; test: Antitrypanosomal activity was evaluated against Trypanosoma rhodesiense infections in mice, at dose 424 mg/kg, administered subcutaneously;Toxic; summary of the method: as §2
[12] = system: Trypanosoma brucei rhodesiense; test: Antitrypanosomal activity was evaluated against Trypanosoma rhodesiense infections in mice, at dose 106 mg/kg, administered subcutaneously;Toxic; summary of the method: as §2
Mus musculus [13] = test: Antitrypanosomal activity was evaluated against Trypanosoma rhodesiense infections in mice, at dose 6.6 mg/kg, administered subcutaneously; summary of the method: as §2
Mus musculus [14] = test: Antitrypanosomal activity was evaluated against Trypanosoma rhodesiense infections in mice, at dose 13 mg/kg, administered subcutaneously; summary of the method: as §2
Mus musculus [15] = test: Antitrypanosomal activity was evaluated against Trypanosoma rhodesiense infections in mice, at dose 212 mg/kg, administered subcutaneously;Toxic; summary of the method: as §2
Mus musculus [16] = test: Antitrypanosomal activity was evaluated against Trypanosoma rhodesiense infections in mice, at dose 106 mg/kg, administered subcutaneously;Cures; summary of the method: as §2
Mus musculus [17] = test: Antitrypanosomal activity was evaluated against Trypanosoma rhodesiense infections in mice, at dose 212 mg/kg, administered subcutaneously;Cures; summary of the method: as §2
Mus musculus [18] = test: Antitrypanosomal activity was evaluated against Trypanosoma rhodesiense infections in mice, at dose 26 mg/kg, administered subcutaneously;Cures; summary of the method: as §2
Mus musculus [19] = test: Antitrypanosomal activity was evaluated against Trypanosoma rhodesiense infections in mice, at dose 424 mg/kg, administered subcutaneously;Cures; summary of the method: as §2
Mus musculus [20] = test: Antitrypanosomal activity was evaluated against Trypanosoma rhodesiense infections in mice, at dose 53 mg/kg, administered subcutaneously;Cures; summary of the method: as §2
[21] = system: Trypanosoma brucei rhodesiense; test: Antitrypanosomal activity was evaluated against Trypanosoma rhodesiense infections in mice, at dose 212 mg/kg, administered subcutaneously; summary of the method: as §1
[22] = system: Trypanosoma brucei rhodesiense; test: (§3) Antitrypanosomal activity was evaluated against Trypanosoma rhodesiense infections in mice, at dose 53 mg/kg, administered subcutaneously; summary of the method: as §1
Mus musculus [23] = test: as §3; summary of the method: as §2

Structure (SMILES) | Delta MST [1] | Delta MST [2] | Delta MST [3] | Toxic [4] | Delta MST [5] | Delta MST [6] | Toxic [9] | also measured
CC1(C)N=C(N)N=C(N)N1c1cc(C(=O)O)cc(N2C(N)=NC(N)=NC2(C)C)c1.Cl.Cl | 0.1 days | -0.1 days | -0.1 days | – | – | – | – | –
CC1(C)N=C(N)N=C(N)N1c1ccc(N2C(N)=NC(N)=NC2(C)C)cc1.Cl.Cl | 0.2 days | 1 days | 0 days | 3 | -0.1 days | 0.1 days | – | Delta MST [7]: 0.1 days
CC1(C)N=C(N)N=C(N)N1c1cccc(N2C(N)=NC(N)=NC2(C)C)c1.Cl.Cl | – | – | 0 days | 5 | 0 days | 0 days | 5 | Toxic [8]: 1; Delta MST [7]: 0 days
CC1(C)N=C(N)N=C(N)N1c1ccc(OCCOc2ccc(N3C(N)=NC(N)=NC3(C)C)cc2)cc1.Cl.Cl | – | – | 8.9 days | 5 | 1 days | 2.6 days | 5 | Toxic [10]: 4; Delta MST [7]: 2.8 days
CC1(C)N=C(N)NC(Nc2ccc(CCc3ccc(NC4=NC(C)(C)N=C(N)N4)cc3)cc2)=N1.Cl | 0.8 days | 0 days | 0.2 days | – | – | – | – | Toxic [11]: 3
Cc1ccc(NC(=O)Nc2ccc(C)c(N3C(N)=NC(N)=NC3(C)C)c2)cc1N1C(N)=NC(N)=NC1(C)C.Cl.Cl | 0 days | – | 0 days | 5 | – | – | – | Toxic [12]: 2; Toxic [10]: 2
Cc1ccc(N2C(N)=NC(N)=NC2(C)C)cc1NC(=O)Nc1cc(N2C(N)=NC(N)=NC2(C)C)ccc1C.Cl.Cl | -0.1 days | -0.1 days | -0.1 days | – | – | – | – | Toxic [11]: 3
CC1(C)N=C(N)N=C(N)N1c1cccc2c(N3C(N)=NC(N)=NC3(C)C)cccc12.Cl.Cl | -0.3 days | -0.3 days | 1.1 days | – | – | – | – | Toxic [11]: 3
CC1(C)N=C(N)N=C(N)N1c1ccc2c(c1)S(=O)(=O)c1cc(N3C(N)=NC(N)=NC3(C)C)ccc1C2.Cl.Cl | -0.3 days | – | 0 days | 5 | 0 days | 0.2 days | – | Toxic [12]: 4; Delta MST [7]: 0 days
Cc1cc(S(=O)(=O)c2ccc(N3C(N)=NC(N)=NC3(C)C)cc2)ccc1N1C(N)=NC(N)=NC1(C)C.Cl.Cl | – | – | 0.7 days | 5 | 0.2 days | 0.4 days | 5 | Toxic [10]: 4
CC1(C)N=C(N)N=C(N)N1c1ccc(OCCCCCCOc2ccc(N3C(N)=NC(N)=NC3(C)C)cc2)cc1.Cl.Cl | – | – | – | 5 | – | – | 5 | Toxic [8]: 5; Toxic (Mus musculus [13]): 1; Toxic (Mus musculus [14]): 5
Cl.Cl.NC1=NC2(CCCCC2)N(c2ccc(CCc3ccc(N4C(N)=NC(N)=NC45CCCCC5)cc3)cc2)C(N)=N1 | 12 days | – | 1.3 days | – | – | – | – | Toxic (Mus musculus [15]): 1; Cures (Mus musculus [16]): 3; Cures (Mus musculus [17]): 3; Cures (Mus musculus [18]): 2; Cures (Mus musculus [19]): 4; Cures (Mus musculus [20]): 2; Toxic [11]: 1; Delta MST [21]: 11 days; Delta MST [22]: 9 days
CC1(C)N=C(N)N=C(N)N1c1ccc(OCCCCCCCCCCOc2ccc(N3C(N)=NC(N)=NC3(C)C)cc2)cc1.Cl.Cl | 0.1 days | 0.1 days | -0.1 days | – | – | – | – | –
CC1(C)N=C(N)N=C(N)N1c1ccc(SSc2ccc(N3C(N)=NC(N)=NC3(C)C)cc2)cc1.Cl.Cl | 0.1 days | 0.5 days | 0.1 days | – | – | – | – | –
CC1(C)N=C(N)N=C(N)N1c1ccc(NC(=O)Nc2ccc(N3C(N)=NC(N)=NC3(C)C)cc2)cc1.Cl.Cl | – | – | – | 5 | – | – | 5 | Toxic [10]: 1; Cures (Mus musculus [18]): 1; Toxic (Mus musculus [23]): 5
